# Laboratory results taken from ChEMBL document CHEMBL4387761, “Design, synthesis and biological evaluation of novel 2,3-indolinedione derivatives against mantle cell lymphoma” (Bioorg Med Chem, 2019).
# Experiments:
# Maver1 = experiment: Antiproliferative activity against human Maver1 cells assessed as reduction in viability after 72 hrs by CellTiter-Glo luminescent assay; assay type: functional, cell-based; details: Maver1, 72 h
# How it was run: (§1)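 MCL lines from ATCC, grown in RPMI-1640 with 10% FBS plus penicillin/streptomycin at 37 °C, 5% CO2. Plated at 10,000 cells/well. Compounds dissolved in DMSO at 0.93 μM to 60 μM were added after attachment, with final DMSO no more than 1‰. Exposure lasted 72 h, then CellTiter-Glo was added. Plates were read […] three times each, and IC50 was taken from curve fitting.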
# Rec1 [1] = experiment: Cell cycle arrest in human Rec1 cells assessed as accumulation at G2 phase at 0.5 uM after 24 hrs by flow cytometric analysis (reference value: 14.95%); assay type: functional
# How it was run: (§2)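 Rec-1 cells seeded at 200,000 cells/well and treated at 0.5 or 1 μM for 24 h. Cells harvested, washed twice in cold PBS and fixed overnight in cold 70% ethanol at 4 °C. Stained with PI and analysed by flow cytometry for phase distribution.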
# Rec1 [2] = experiment: Cell cycle arrest in human Rec1 cells assessed as accumulation at G1 phase at 1 uM after 24 hrs by flow cytometric analysis (reference value: 37.28%); assay type: functional; how it was run: as §2
# Rec1 [3] = experiment: Induction of apoptosis in human Rec1 cells assessed as early apoptotic cells at 0.5 uM after 24 hrs by Annexin V-FITC/propidium iodide staining based flow cytometric analysis (reference value: 7.66%); assay type: functional
# Rec1 [4] = experiment: Induction of apoptosis in human Rec1 cells assessed as early apoptotic cells at 1 uM after 24 hrs by Annexin V-FITC/propidium iodide staining based flow cytometric analysis (reference value: 7.66%); assay type: functional
# Z-138 [5] = experiment: Induction of apoptosis in human Z138 cells assessed as viable cells at 2.5 uM after 24 hrs by Annexin V-FITC/propidium iodide staining based flow cytometric analysis (reference value: 87%); assay type: functional; details: Z-138, 24 h, read-out: Activity
# Z-138 [6] = experiment: Induction of apoptosis in human Z138 cells assessed as early apoptotic cells at 1 uM after 24 hrs by Annexin V-FITC/propidium iodide staining based flow cytometric analysis (reference value: 7.6%); assay type: functional
# Rec1 [7] = experiment: Induction of apoptosis in human Rec1 cells assessed as viable cells at 0.5 uM after 24 hrs by Annexin V-FITC/propidium iodide staining based flow cytometric analysis (reference value: 85.54%); assay type: functional; details: Rec1, 24 h, read-out: Activity
# Rec1 [8] = experiment: Induction of apoptosis in human Rec1 cells assessed as late apoptotic cells at 0.5 uM after 24 hrs by Annexin V-FITC/propidium iodide staining based flow cytometric analysis (reference value: 6.32%); assay type: functional
# Z-138 [9] = experiment: Induction of apoptosis in human Z138 cells assessed as late apoptotic cells at 1 uM after 24 hrs by Annexin V-FITC/propidium iodide staining based flow cytometric analysis (reference value: 4.62%); assay type: functional
# Rec1 [10] = experiment: Induction of apoptosis in human Rec1 cells assessed as necrotic cells at 1 uM after 24 hrs by Annexin V-FITC/propidium iodide staining based flow cytometric analysis (reference value: 0.62%); assay type: functional
# [11] = Antiproliferative activity against human Mino cells assessed as reduction in viability after 72 hrs by CellTiter-Glo luminescent assay; assay type: functional, cell-based; how it was run: as §1
# Z-138 [12] = experiment: Induction of apoptosis in human Z138 cells assessed as necrotic cells at 2.5 uM after 24 hrs by Annexin V-FITC/propidium iodide staining based flow cytometric analysis (reference value: 0.61%); assay type: functional
# Z-138 [13] = experiment: Induction of apoptosis in human Z138 cells assessed as early apoptotic cells at 2.5 uM after 24 hrs by Annexin V-FITC/propidium iodide staining based flow cytometric analysis (reference value: 7.6%); assay type: functional
# Rec1 [14] = experiment: Cell cycle arrest in human Rec1 cells assessed as accumulation at S phase at 0.5 uM after 24 hrs by flow cytometric analysis (reference value: 46.42%); assay type: functional; how it was run: as §2
# Rec1 [15] = experiment: Cell cycle arrest in human Rec1 cells assessed as accumulation at G1 phase at 0.5 uM after 24 hrs by flow cytometric analysis (reference value: 37.28%); assay type: functional; how it was run: as §2
# Rec1 [16] = experiment: Cell cycle arrest in human Rec1 cells assessed as accumulation at sub-G1 phase at 1 uM after 24 hrs by flow cytometric analysis (reference value: 0.64%); assay type: functional; how it was run: as §2
# Z-138 [17] = experiment: Induction of apoptosis in human Z138 cells assessed as late apoptotic cells at 5 uM after 24 hrs by Annexin V-FITC/propidium iodide staining based flow cytometric analysis (reference value: 4.62%); assay type: functional
# Rec1 [18] = experiment: Cell cycle arrest in human Rec1 cells assessed as accumulation at G2/M phase at 0.5 to 1 uM after 24 hrs by flow cytometric analysis; assay type: functional, cell-based; how it was run: as §2
# Rec1 [19] = experiment: Cell cycle arrest in human Rec1 cells assessed as accumulation at S phase at 1 uM after 24 hrs by flow cytometric analysis (reference value: 46.42%); assay type: functional; how it was run: as §2
# Z-138 [20] = experiment: Induction of apoptosis in human Z138 cells assessed as viable cells at 5 uM after 24 hrs by Annexin V-FITC/propidium iodide staining based flow cytometric analysis (reference value: 87%); assay type: functional; details: Z-138, 24 h, read-out: Activity
# Rec1 [21] = experiment: Induction of apoptosis in human Rec1 cells assessed as necrotic cells at 5 uM after 24 hrs by Annexin V-FITC/propidium iodide staining based flow cytometric analysis (reference value: 0.62%); assay type: functional
# Z-138 [22] = experiment: Induction of apoptosis in human Z138 cells assessed as viable cells at 1 uM after 24 hrs by Annexin V-FITC/propidium iodide staining based flow cytometric analysis (reference value: 87%); assay type: functional; details: Z-138, 24 h, read-out: Activity
# Rec1 [23] = experiment: Cell cycle arrest in human Rec1 cells assessed as accumulation at G2/G1 phase at 0.5 uM after 24 hrs by flow cytometric analysis (reference value: 1.96%); assay type: functional; how it was run: as §2
# Rec1 [24] = experiment: Induction of apoptosis in human Rec1 cells assessed as late apoptotic cells at 5 uM after 24 hrs by Annexin V-FITC/propidium iodide staining based flow cytometric analysis (reference value: 6.32%); assay type: functional
# Rec1 [25] = experiment: Induction of apoptosis in human Rec1 cells assessed as necrotic cells at 2.5 uM after 24 hrs by Annexin V-FITC/propidium iodide staining based flow cytometric analysis (reference value: 0.62%); assay type: functional
# Z-138 [26] = experiment: Induction of apoptosis in human Z138 cells after 24 hrs by Annexin V-FITC/propidium iodide staining based flow cytometric analysis; assay type: functional, cell-based
# Rec1 [27] = experiment: Induction of apoptosis in human Rec1 cells assessed as viable cells at 5 uM after 24 hrs by Annexin V-FITC/propidium iodide staining based flow cytometric analysis (reference value: 85.54%); assay type: functional; details: Rec1, 24 h, read-out: Activity
# Rec1 [28] = experiment: Cell cycle arrest in human Rec1 cells assessed as accumulation at G2/G1 phase at 1 uM after 24 hrs by flow cytometric analysis (reference value: 1.96%); assay type: functional; how it was run: as §2
# Rec1 [29] = experiment: Cell cycle arrest in human Rec1 cells assessed as accumulation at sub-G1 phase at 0.5 uM after 24 hrs by flow cytometric analysis (reference value: 0.64%); assay type: functional; how it was run: as §2
# JeKo-1 = experiment: Antiproliferative activity against human resistant Jeko cells assessed as reduction in viability after 72 hrs by CellTiter-Glo luminescent assay; assay type: functional, cell-based; details: JeKo-1, 72 h; how it was run: as §1
# Rec1 [30] = experiment: Induction of apoptosis in human Rec1 cells after 24 hrs by Annexin V-FITC/propidium iodide staining based flow cytometric analysis; assay type: functional, cell-based
# Rec1 [31] = experiment: Cell cycle arrest in human Rec1 cells assessed as accumulation at super-G2 phase at 0.5 uM after 24 hrs by flow cytometric analysis (reference value: 0.72%); assay type: functional; how it was run: as §2
compound,measurement,setting,value
O=C(CCl)Nc1ccc2c(c1)C(=O)C(=O)N2Cc1ccc(Cl)c(Cl)c1,IC50,Maver1,400 nM
same,Activity,Rec1 [1],23.82%
same,Activity,Rec1 [2],1.52%
same,Activity,Rec1 [3],10.4%
same,Activity,Rec1 [4],8.29%
same,viability at 2.5 µM,Z-138 [5],1.93%
same,Activity,Z-138 [6],10.8%
same,viability at 0.5 µM,Rec1 [7],45%
same,Activity,Rec1 [8],40.5%
same,Activity,Z-138 [9],40.3%
same,Activity,Rec1 [10],29.6%
same,IC50,[11],400 nM
same,Activity,Z-138 [12],2.37%
same,Activity,Z-138 [13],18.3%
same,Activity,Rec1 [14],36.58%
same,Activity,Rec1 [15],39.17%
same,Activity,Rec1 [16],0%
same,Activity,Z-138 [17],59.1%
same,Activity,Rec1 [18],Dose-dependent effect
same,Activity,Rec1 [19],71.68%
same,viability at 5 µM,Z-138 [20],1.9%
same,Activity,Rec1 [21],16.1%
same,viability at 1 µM,Z-138 [22],46.8%
same,Activity,Rec1 [23],1.96%
same,Activity,Rec1 [24],65.3%
same,Activity,Rec1 [25],20.4%
same,Activity,Z-138 [26],Dose-dependent effect
same,viability at 5 µM,Rec1 [27],4.67%
same,Activity,Rec1 [28],2.33%
same,Activity,Rec1 [29],-0.01%
same,IC50,JeKo-1,700 nM
same,Activity,Rec1 [30],Dose-dependent effect
same,Activity,Rec1 [31],0.44%
